Calls of active or inactive are those of the source. No cut-off for these calls is given here.

We go through one compound from ChEMBL document CHEMBL5356984 (RSC Med Chem, 2023).

Data set [1] relates to SK-BR-3. The data set is described as follows: Induction of apoptosis in human SK-BR-3 cells assessed as increase in cleaved PARP level at 10 to 20 uM incubated for 48 hrs by Western blot analysis. The conditions noted are these: dose 10-20 µM. It counts as functional, cell-based. An outline of the steps: (§1)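 Cells exposed 48 h (DMSO vehicle control); trypsinized, lysed in RIPA with phosphatase/protease inhibitors; 20 μg protein on SDS-PAGE, blotted, blocked 5% milk 1 h; primary antibodies 1:1000 overnight at 4 °C, GAPDH 1:10000 as loading control; HRP secondary 1:1000–1:5000; ECL detection.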
For orientation: A western blot detects proteins with antibodies after separation by electrophoresis.

Data set [2] concerns BT-474. The data set is described as follows: Antiproliferative activity against human BT-474 cells assessed as inhibition of cell viability measured after 48 hrs by MTT assay. The format is functional, cell-based. The settings on record: BT-474, 48 h. The gist of the method:
(§2)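 MTT cell viability read-out; IC50 obtained by non-linear regression of concentration–response data; values are mean ± SD of three independent experiments.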
For orientation: Formazan colour is commonly taken as a measure of viable cells.

The subject of data set [3] is SK-BR-3. The data set is described as follows: Induction of apoptosis in human SK-BR-3 cells assessed as necrotic cells at 5 uM incubated for 36 hrs by Annexin V/PI staining based flow cytometry (reference value: 1.89 %). The format is functional.
Data set [4] concerns MCF7. The data set is described as follows: Antiproliferative activity against human MCF7 cells assessed as inhibition of cell viability at 20 uM measured after 48 hrs by MTT assay relative to control. The format is functional.
The target of data set [5] is T1, Heat shock protein HSP90 (Homo sapiens, UniProt P07900+P08238). The data set is described as follows: Inhibition of HSP90 in human MCF7 cells assessed as decrease in phosphorylated AKT level at 5 to 20 uM incubated for 48 hrs by Western blot analysis. The format is cell-based. The settings on record: dose 5-20 µM. The gist of the method:
(§3)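 MCF-7 or SKBr3 cells were exposed for 48 h, then trypsinised, PBS-washed and lysed in RIPA buffer with phosphatase and protease inhibitors. Cleared lysate (14 000 rpm, 4 °C, 15 min) was BCA-quantified, and 20 µg protein was run on SDS-PAGE and blotted. Blots were blocked in 5% milk, incubated with primary antibodies (1:1000) overnight at 4 °C, then HRP secondary, and developed by ECL. GAPDH (1:10000) was the loading control.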

The target of data set [6] is T1, Heat shock protein HSP90. The data set is described as follows: Inhibition of HSP90 in human MCF7 cells assessed as decrease in CDK4 level at 5 to 20 uM incubated for 48 hrs by Western blot analysis. It counts as cell-based. The settings on record: dose 5-20 µM. The gist of the method: as §3
For data set [7], the system named is MCF7. The data set is described as follows: Induction of cell cycle arrest in human MCF7 cells assessed as accumulation of cells at G1 phase at 5 to 10 uM incubated for 36 hrs by PI staining based flow cytometry. It counts as functional. The settings on record: dose 5-10 µM. The gist of the method:
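Following 36 h treatment (0, 5, 10 μM), trypsinized cells fixed overnight in 70% ethanol, treated with RNase (0.2 mg/mL) and PI (0.1 mg/mL) for 20 min, then analysed by flow cytometry for cell-cycle distribution; n = 3 versus control.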
A general note: Flow cytometry measures light scatter and fluorescence of single cells or particles in a stream.

The nature of data set [8]: Metabolic stability in simulated intestinal fluid at 37 degreeC at 1 mg/ml measured upto 1 hr by HPLC analysis. The conditions noted are these: simulated gi fluid. The format is ADME. An outline of the steps: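 Compound at 1 mg mL−1 was incubated in simulated intestinal fluid at 37 °C for up to 1 h. Remaining percentage was measured by HPLC on a C18 column (5 µm, 4.6 × 250 mm), eluting with 95% MeOH/5% H2O.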

Data set [9] deals with MCF7. The data set is described as follows: Induction of apoptosis in human MCF7 cells assessed as increase in cleaved pro-caspase-8 level at 10 to 20 uM incubated for 48 hrs by Western blot analysis. The format is functional, cell-based. The conditions noted are these: dose 10-20 µM. The gist of the method:
as §1

Data set [10] has as its system MCF7. The data set is described as follows: Induction of apoptosis in human MCF7 cells assessed as early apoptotic cells at 20 uM incubated for 36 hrs by Annexin V/PI staining based flow cytometry (reference value: 1.13 %). The format is functional.
The subject of data set [11] is MCF7. The data set is described as follows: Effect on AKT level in human MCF7 cells at 5 to 20 uM incubated for 48 hrs by Western blot analysis. The format is functional, cell-based. The conditions noted are these: dose 5-20 µM. An outline of the steps:
as §1

The subject of data set [12] is MCF7. The data set is described as follows: Induction of apoptosis in human MCF7 cells assessed as necrotic cells at 10 uM incubated for 36 hrs by Annexin V/PI staining based flow cytometry (reference value: 2.30 %). It counts as functional.
Data set [13] addresses T1, Heat shock protein HSP90. The data set is described as follows: Competitive binding affinity to N-terminal HSP90 (unknown origin) at 0.03 to 16 uM incubated for 3 hrs in presence of FITC-GA by fluorescence polarization assay. It counts as protein assay. The conditions noted are these: dose 0.03-16 µM. An outline of the steps:
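Competition against FITC-geldanamycin (5 nM) for HSP90α (10 nM) in reaction buffer with 1% BSA, DMSO <1%; compounds at 0.03–16.0 μM final; 3 h at room temperature; fluorescence polarization read at ex 485/em 530 nm; activity% = (FPdrug − FPbackground)/(FPenzyme − FPbackground) × 100, curve-fitted.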

The nature of data set [14]: Thermal stability of compound in boiling toluene at 120 degreeC at 1 mg/ml measured for 12 to 24 hrs by HPLC analysis. The conditions noted are these: time 12-24 hrs. The format is physicochemical. An outline of the steps:
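Compound at 1 mg mL−1 was heated in distilled boiling toluene at 120 °C for 0–24 h. Remaining percentage was measured by HPLC on a C18 column (5 µm, 4.6 × 250 mm) with MeOH/H2O gradients: 70→100% or 45→100% MeOH over 2–15 min, held at 100% to 20 min, then re-equilibrated.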

Data set [15] deals with T1, Heat shock protein HSP90. The data set is described as follows: Inhibition of HSP90 in human SK-BR-3 cells assessed as decrease in HER2 level at 5 to 20 uM incubated for 48 hrs by Western blot analysis. It counts as cell-based. The settings on record: dose 5-20 µM. The gist of the method: as §3
In data set [16] the target is T1, Heat shock protein HSP90. The data set is described as follows: Inhibition of HSP90 in human SK-BR-3 cells assessed as decrease in CDK4 level at 5 to 20 uM incubated for 48 hrs by Western blot analysis. The format is cell-based. The settings on record: dose 5-20 µM. The gist of the method: as §3
The target of data set [17] is T1, Heat shock protein HSP90. The data set is described as follows: Inhibition of HSP90 in human SK-BR-3 cells assessed as decrease in phosphorylated AKT level at 5 to 20 uM incubated for 48 hrs by Western blot analysis. It counts as cell-based. The settings on record: dose 5-20 µM. An outline of the steps: as §3
Data set [18] has as its system HEK-293T. The data set is described as follows: Cytotoxicity against HEK293T cells assessed as cell growth inhibition measured after 48 hrs by MTT assay. The settings on record: Homo sapiens. The format is functional, cell-based. An outline of the steps:
as §2

Data set [19] relates to MCF7. The data set is described as follows: Effect on HSF-1 level in human MCF7 cells assessed as nuclear accumulation at 10 uM incubated for 36 hrs by DAPI staining based immunofluorescence analysis. The format is functional, cell-based. An outline of the steps: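 Cells treated 36 h with DMSO vehicle control, then fixed with 4% paraformaldehyde 15 min, permeabilized with 0.2% Triton X-100 5 min, blocked with 3% BSA 15 min; primary antibody then fluorescent secondary antibody, each 1 h at room temperature; HSP70 green, HSF-1 red, nuclei DAPI; imaged by fluorescence microscopy.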

For data set [20], the system named is SK-BR-3. The data set is described as follows: Induction of apoptosis in human SK-BR-3 cells assessed as late apoptotic cells at 20 uM incubated for 36 hrs by Annexin V/PI staining based flow cytometry (reference value: 4.95 %). It counts as functional.
A short description of data set [21]: Thermal stability of compound in boiling toluene at 120 degreeC assessed as time taken for compound decomposition at 1 mg/ml by HPLC analysis. It counts as physicochemical. The settings on record: read-out: T50.
The test system of data set [22] is SK-BR-3. The data set is described as follows: Induction of apoptosis in human SK-BR-3 cells assessed as viable cells at 20 uM incubated for 36 hrs by Annexin V/PI staining based flow cytometry (reference value: 90.4 %). The format is functional. The settings on record: read-out: Activity.
The subject of data set [23] is SK-BR-3. The data set is described as follows: Induction of apoptosis in human SK-BR-3 cells assessed as late apoptotic cells at 5 uM incubated for 36 hrs by Annexin V/PI staining based flow cytometry (reference value: 4.95 %). It counts as functional.
For data set [24], the system named is MCF7. The data set is described as follows: Effect on HSP70 level in human MCF7 cells at 5 to 20 uM incubated for 48 hrs by Western blot analysis. The format is functional, cell-based. The settings on record: dose 5-20 µM. The gist of the method:
as §1

The term IC50 denotes the midpoint of a concentration-inhibition curve. In general, inhibition refers to how much of the control response was suppressed. With `CN1CCN(/C=C/C(=O)/C=C/c2cccc(O[Si](C)(C)C(C)(C)C)c2)CC1`, the outcome in data set [1], in data set [7] and in data set [9] was Active. Besides, the IC50 worked out at 9.06 µM in [2] and 32.6 µM in [18]. Besides, the Activity in data set [3] was found to be 1.81%; in [10], 3.58%; in [12], 10.1%; in data set [20], 30.7%; in data set [23] it was 5.82%. In addition, the inhibition at 20 µM in [4] was over 50%. Besides, the inhibition result in data set [5], in data set [6], in data set [15], in data set [16] and in data set [17] was “Active” in each case. In addition, the Stability result in data set [8] is “Stable”; in data set [14], “Unstable”. Moreover, the result in [11], in data set [13], in data set [19] and in [24] was inactive. Further, in data set [21], the half-life at 1 mg/ml was over 12 h. In data set [22], the viability at 20 µM was 18.5%.
